In general, inhibition refers to the change of the read-out against control, counted positive when it falls. One may read the IC50 as the concentration that gives 50% inhibition. Usually Ki stands for the equilibrium dissociation constant of an inhibitor or competing ligand from its target.

This is an account of results in ChEMBL document CHEMBL3588796 (Bioorg Med Chem, 2015).

Assay [1] has as its target T1, Kappa-type opioid receptor (Homo sapiens, UniProt P41145). Put plainly: Antagonist activity against human kappa opioid receptor expressed in human U2OS cells co-expressing beta-arrestin2 pre-treated for 15 mins before U69,593 stimulation for 90 mins by DiscoveRx beta-arrestin2 recruitment based PathHunter assay relative to control. In kind it is cell-based. Also on record: concentration or dose not given beside the values. In short, it runs like this:
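U2OS-hKOR-βarrestin2 PathHunter cells, 5,000 per well, plated overnight in Opti-MEM with 1% FBS. Antagonist pretreatment 15 min at 37 °C, then 1 μM U69,593 for 90 min at 37 °C. Detection reagent 60 min at room temperature; chemiluminescence read-out. Concentration-response curves fitted by three-parameter regression; n ≥ 3 independent experiments.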

The target of assay [2] is T1, Kappa-type opioid receptor. Put plainly: Antagonist activity against HA-tagged human recombinant kappa opioid receptor expressed in CHO cells assessed as inhibition of U69,593-induced ERK phosphorylation pre-incubated with compound before U69,593 stimulation for 10 mins relative to control. Also on record: concentration or dose not given beside the values. It counts as cell-based. In outline: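 hKOR-CHO cells, 15,000 per well, plated overnight at 37 °C and serum-starved 1 h. Compound added, then 100 nM U69,593 for 10 min at 37 °C. Fixed cells stained overnight at 4 °C for phospho- and total ERK1/2. In-cell western read by infrared imaging at 700/800 nm. Three-parameter nonlinear fit; 2–4 replicates per experiment, n ≥ 3.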

In assay [3] the target is T2, Delta-type opioid receptor (Homo sapiens, UniProt P41143). Put plainly: Antagonist activity against delta opioid receptor (unknown origin).
T2 sequence (P41143 whole entry): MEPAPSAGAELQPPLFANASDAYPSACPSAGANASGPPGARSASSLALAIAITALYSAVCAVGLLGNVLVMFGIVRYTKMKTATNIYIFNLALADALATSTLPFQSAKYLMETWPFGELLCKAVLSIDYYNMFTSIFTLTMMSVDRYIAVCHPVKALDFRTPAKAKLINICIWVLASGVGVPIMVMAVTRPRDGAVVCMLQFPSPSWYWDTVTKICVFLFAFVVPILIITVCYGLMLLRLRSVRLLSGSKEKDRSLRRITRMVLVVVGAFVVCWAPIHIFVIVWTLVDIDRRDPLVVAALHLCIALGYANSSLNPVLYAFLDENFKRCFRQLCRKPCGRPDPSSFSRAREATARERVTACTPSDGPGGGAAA
Assay [4] concerns the target T3, Mu-type opioid receptor (Homo sapiens, UniProt P35372). Briefly: Antagonist activity against mu opioid receptor (unknown origin).
Assay [5] deals with T3, Mu-type opioid receptor. Put plainly: Binding affinity to mu opioid receptor (unknown origin).
In assay [6] the target is Kappa-type opioid receptor (Rattus norvegicus, UniProt P34975). Briefly: Displacement of radio-labeled U69,593 from rat kappa opioid receptor expressed in HEK293 cell membranes.
Sequence of Kappa-type opioid receptor (Rattus norvegicus, UniProt P34975) (P34975 whole entry): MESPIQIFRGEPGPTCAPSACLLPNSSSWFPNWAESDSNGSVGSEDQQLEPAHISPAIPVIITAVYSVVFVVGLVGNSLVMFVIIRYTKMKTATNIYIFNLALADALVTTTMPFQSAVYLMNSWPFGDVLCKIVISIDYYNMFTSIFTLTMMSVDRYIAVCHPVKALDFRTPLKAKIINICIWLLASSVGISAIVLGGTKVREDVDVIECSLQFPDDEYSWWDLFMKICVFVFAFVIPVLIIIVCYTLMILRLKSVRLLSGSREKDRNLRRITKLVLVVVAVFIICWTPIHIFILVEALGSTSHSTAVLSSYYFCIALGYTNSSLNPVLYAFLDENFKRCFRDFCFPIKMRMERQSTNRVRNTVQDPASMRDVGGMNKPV
In assay [7] the target is T2, Delta-type opioid receptor. Briefly: Binding affinity to delta opioid receptor (unknown origin).
For assay [8], the target named is T1, Kappa-type opioid receptor. Briefly: Antagonist activity against HA-tagged human recombinant kappa opioid receptor expressed in CHO cell membranes incubated for 1 hr by [35S]GTPgammaS binding assay. In kind it is functional. Background: GTPγS is a poorly hydrolysed GTP analogue; its binding reports G protein activation.
In assay [9] the target is T1, Kappa-type opioid receptor. Put plainly: Antagonist activity against human kappa opioid receptor expressed in human U2OS cells co-expressing beta-arrestin2 pre-treated for 15 mins before U69,593 stimulation for 90 mins by DiscoveRx beta-arrestin2 recruitment based PathHunter assay. In kind it is cell-based. On the technique in general: Recruitment of arrestin is a read-out of receptor activation apart from second messengers.

Assay [10] addresses T1, Kappa-type opioid receptor. Put plainly: Antagonist activity against HA-tagged human recombinant kappa opioid receptor expressed in CHO cells assessed as inhibition of U69,593-induced ERK phosphorylation pre-incubated with compound before U69,593 stimulation for 10 mins. It counts as cell-based.

T1 sequence (P41145 whole entry): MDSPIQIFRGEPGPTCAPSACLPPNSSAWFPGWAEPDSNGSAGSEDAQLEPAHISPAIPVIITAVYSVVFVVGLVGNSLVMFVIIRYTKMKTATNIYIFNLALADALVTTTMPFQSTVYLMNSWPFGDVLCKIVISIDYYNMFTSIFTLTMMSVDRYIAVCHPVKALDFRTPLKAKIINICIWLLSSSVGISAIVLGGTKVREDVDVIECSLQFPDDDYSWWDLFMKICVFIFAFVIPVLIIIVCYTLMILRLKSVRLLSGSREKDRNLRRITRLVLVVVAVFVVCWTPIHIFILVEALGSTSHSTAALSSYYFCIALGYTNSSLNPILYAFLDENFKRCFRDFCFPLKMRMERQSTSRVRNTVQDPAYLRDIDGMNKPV
T3 sequence (P35372 whole entry): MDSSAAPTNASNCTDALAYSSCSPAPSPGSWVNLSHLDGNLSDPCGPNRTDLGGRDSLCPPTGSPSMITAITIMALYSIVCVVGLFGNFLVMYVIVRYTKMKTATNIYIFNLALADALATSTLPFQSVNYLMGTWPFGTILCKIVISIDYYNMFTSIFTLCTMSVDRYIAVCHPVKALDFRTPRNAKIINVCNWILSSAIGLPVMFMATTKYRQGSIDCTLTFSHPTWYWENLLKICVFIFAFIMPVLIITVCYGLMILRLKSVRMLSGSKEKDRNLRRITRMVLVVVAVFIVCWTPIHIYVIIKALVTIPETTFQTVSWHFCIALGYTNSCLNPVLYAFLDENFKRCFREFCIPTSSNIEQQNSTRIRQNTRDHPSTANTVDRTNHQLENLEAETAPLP

Consider `Cc1cc(C)c(S(=O)(=O)N2CCc3cc(C(=O)NCCN(Cc4ccccc4)C(C)C)ccc3C2)c(C)c1`, for which the inhibition in assay [1] and in assay [2] was over 86% each time.

For the molecule `Cc1ccc(S(=O)(=O)N2CCc3cc(C(=O)NCCN(Cc4ccc(F)cc4)C(C)(C)C)ccc3C2)cc1`, the inhibition in assay [1] and in assay [2] was over 86% throughout.

As to `Cc1ccc(S(=O)(=O)NCc2ccc(C(=O)NCCN(Cc3ccccc3)C(C)C)cc2)cc1`, the results for the IC50 (in [3]; against Mu-type opioid receptor [4]) were over 32 µM and over 24 µM, respectively. For the same molecule, the inhibition in assay [1] and in assay [2] was over 86% in each case. For the same molecule, the Ki at Mu-type opioid receptor [5] stood at 0.306 µM; in [6], 0.05 µM; in assay [7] it was 1.09 µM.

As to `Cc1cc(C)c(S(=O)(=O)N2CCc3cc(C(=O)NCCN(Cc4ccc(F)cc4)C(C)(C)C)ccc3C2)c(C)c1`, the inhibition in [1] and in assay [2] was over 86% throughout.

As to `Cc1ccc(S(=O)(=O)N2CCc3cc(C(=O)NCCN(Cc4ccc(Cl)cc4)C(C)C)ccc3C2)cc1`, the inhibition in [1] and in [2] was over 86% throughout.

For `Cc1ccc(S(=O)(=O)NCc2ccc(C(=O)NCCN(Cc3ccc(Br)cc3)C(C)C)cc2)cc1`, the inhibition in assay [1] and in [2] was over 86% each time.

Regarding `CCc1ccc(S(=O)(=O)N2CCc3cc(C(=O)NCCN(Cc4ccccc4)C(C)(C)C)ccc3C2)cc1`, the inhibition in assay [1] and in assay [2] was over 86% throughout.

As for `Cc1cc(C)c(S(=O)(=O)N2CCc3cc(C(=O)NCCN(Cc4ccc(Br)cc4)C(C)(C)C)ccc3C2)c(C)c1`, the inhibition in assay [1] and in [2] was over 86% in each case.

As to `Cc1ccc(S(=O)(=O)N2CCc3cc(C(=O)NCCN(Cc4ccccc4)C(C)(C)C)ccc3C2)cc1`, the inhibition in assay [1] and in assay [2] was over 86% throughout. Besides, the inhibitory constant (Ki) came to 1.75 µM on Mu-type opioid receptor [5], 0.037 µM in assay [6] and 2.33 µM in assay [7].

For the molecule `Cc1ccc(S(=O)(=O)NCc2ccc(C(=O)NC3CCN(Cc4ccccc4)C3)cc2)cc1` (stereo not given), the IC50 in [8] (read-out: IC50) was over 18 µM.

Turning to `Cc1ccc(S(=O)(=O)N2CCc3cc(C(=O)NCCN(Cc4ccc(Br)cc4)C(C)C)ccc3C2)cc1`, the inhibition in assay [1] and in assay [2] was over 86% each time. In addition, the Ki on Mu-type opioid receptor [5] was found to be 8.17 µM; in [6], 0.073 µM; in assay [7] it was 5.19 µM.

Regarding `Cc1ccc(S(=O)(=O)NCc2ccc(C(=O)NCCN3Cc4ccccc4C3)cc2)cc1`, the IC50 in [8] (read-out: IC50) was over 18 µM.

For `Oc1ccc2c3c1O[C@H]1c4[nH]c5c(c4C[C@@]4(O)[C@@H](C2)N(CC2CC2)CC[C@]314)C[C@@]1(O)[C@H]2Cc3ccc(O)c4c3[C@@]1(CCN2CC1CC1)[C@H]5O4`, the inhibition in assay [1] and in assay [2] was over 86% in each case.

Consider `Cc1ccc(S(=O)(=O)N(C)Cc2ccc(C(=O)N(C)CCN(Cc3ccccc3)C(C)C)cc2)cc1`, for which the 50% inhibitory concentration (IC50) result in assay [9], in assay [8] (cho) and in [10] was “Not Active” each time.

Regarding `Cc1ccc(S(=O)(=O)N2CCc3cc(C(=O)NCCN(Cc4ccc(Cl)cc4)C(C)(C)C)ccc3C2)cc1`, the inhibition in assay [1] and in assay [2] was over 86% each time. Also, the Ki on Mu-type opioid receptor [5] was over 10 µM; in assay [6], 0.053 µM; in assay [7], over 10 µM.

For `CCc1ccc(S(=O)(=O)N2CCc3cc(C(=O)NCCN(Cc4ccc(Br)cc4)C(C)C)ccc3C2)cc1`, the inhibition in [1] and in assay [2] was over 86% each time.

Turning to `Cc1ccc(S(=O)(=O)N2CCc3cc(C(=O)NCCN(Cc4ccc(Br)cc4)C(C)(C)C)ccc3C2)cc1`, the inhibition in assay [1] and in [2] was over 86% throughout.

For the molecule `Cc1ccc(S(=O)(=O)N2CCc3cc(C(=O)NCCN(Cc4ccc(F)cc4)C(C)C)ccc3C2)cc1`, the inhibition in [1] and in [2] was over 86% throughout.

As to `Cc1ccc(S(=O)(=O)NCc2ccc(C(=O)NCC3CCCN(Cc4ccccc4)C3)cc2)cc1` (stereo not given), the 50% inhibitory concentration (IC50) in assay [8] (read-out: IC50) is over 18 µM.
